Measurements: ChEMBL document CHEMBL1629583, “Establishment of in vitro susceptibility testing methodologies and comparative activities of piperacillin in combination with the penem {beta}-lactamase inhibitor BLI-489” (2009)

Columns and labels:
Type in all cases: functional
[1] = system: Streptococcus pneumoniae; assay: Antimicrobial activity against penicillin-intermediate Streptococcus pneumoniae clinical isolate after 18 to 22 hrs by broth microdilution method in presence of beta-lactamase inhibitor Tazobactam
Method in brief: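 Broth microdilution per CLSI in Mueller-Hinton II broth supplemented with 5% lysed horse blood, using serial dilutions of piperacillin-tazobactam. Inoculum was 10^5 CFU/ml. Incubation was 18 to 22 h at 35°C in ambient air. MIC was the lowest concentration with no growth visible to the unaided eye.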

[2] = system: Escherichia coli; assay: Antimicrobial activity against class A extended spectrum beta-lactamase- producing Escherichia coli clinical isolate after 18 to 22 hrs by broth microdilution method in presence of beta-lactamase inhibitor BLI-489
Method in brief: (§1)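 Piperacillin serially diluted with BLI-489 held at a constant 4 μg/ml, by CLSI broth microdilution in Mueller-Hinton II broth. Inoculum was 10^5 CFU/ml. Plates were incubated 18 to 22 h at 35°C in ambient air. MIC was the lowest concentration completely inhibiting growth seen by the unaided eye.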

[3] = system: Haemophilus parainfluenzae; assay: Antimicrobial activity against Haemophilus parainfluenzae clinical isolate after 18 to 22 hrs by broth microdilution method in presence of beta-lactamase inhibitor BLI-489
Method in brief: (§2)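 Haemophilus isolates were tested in Haemophilus test medium by CLSI broth microdilution. Serial piperacillin dilutions carried BLI-489 fixed at 4 μg/ml. Inoculum was 10^5 CFU/ml, incubated 18 to 22 h at 35°C in ambient air. MIC was the lowest concentration completely inhibiting growth by eye.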

[4] = system: Peptostreptococcus anaerobius; assay: Antimicrobial activity against Peptostreptococcus anaerobius clinical isolate after 18 to 22 hrs by broth microdilution method in presence of beta-lactamase inhibitor Tazobactam
[5] = system: Klebsiella pneumoniae; assay: Antimicrobial activity against class A extended spectrum beta-lactamase- producing Klebsiella pneumoniae clinical isolate after 18 to 22 hrs by broth microdilution method in presence of beta-lactamase inhibitor BLI-489; method in brief: as §1
[6] = system: Klebsiella aerogenes; assay: Antimicrobial activity against Enterobacter aerogenes clinical isolate after 18 to 22 hrs by broth microdilution method in presence of beta-lactamase inhibitor BLI-489
Method in brief: (§3)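 CLSI broth microdilution in Mueller-Hinton II broth. Piperacillin serial dilutions were combined with BLI-489 held constant at 4 μg/ml. Inoculum was 10^5 CFU/ml. Plates were incubated 18 to 22 h at 35°C in ambient air. MIC was the lowest concentration completely inhibiting growth seen by the unaided eye. Piperacillin-tazobactam interpretive criteria were applied.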

[7] = system: Enterococcus faecalis; assay: Antimicrobial activity against vancomycin-resistant Enterococcus faecalis clinical isolate after 18 to 22 hrs by broth microdilution method in presence of beta-lactamase inhibitor BLI-489
Method in brief: (§4)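 CLSI broth microdilution in Mueller-Hinton II broth. Antibiotic in serial dilution with the β-lactamase inhibitor held at a constant 4 μg/ml. Inoculum 10^5 CFU/ml. Incubated 18 to 22 h at 35°C in ambient air.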

[8] = system: Serratia marcescens; assay: Antimicrobial activity against Serratia marcescens clinical isolate after 18 to 22 hrs by broth microdilution method in presence of beta-lactamase inhibitor Tazobactam
Method in brief: (§5)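 Piperacillin-tazobactam was tested by CLSI broth microdilution in Mueller-Hinton II broth against clinical isolates. Inoculum was 10^5 CFU/ml, with 18 to 22 h incubation at 35°C in ambient air. MIC was read as the lowest concentration completely inhibiting visible growth.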

[9] = system: Stenotrophomonas maltophilia; assay: Antimicrobial activity against Stenotrophomonas maltophilia clinical isolate after 18 to 22 hrs by broth microdilution method in presence of beta-lactamase inhibitor Tazobactam; method in brief: as §5
[10] = system: Enterococcus gallinarum; assay: Antimicrobial activity against Enterococcus gallinarum clinical isolate after 18 to 22 hrs by broth microdilution method in presence of beta-lactamase inhibitor Tazobactam; method in brief: as §5
[11] = system: Proteus vulgaris; assay: Antimicrobial activity against Proteus vulgaris clinical isolate after 18 to 22 hrs by broth microdilution method in presence of beta-lactamase inhibitor Tazobactam; method in brief: as §5
[12] = system: Enterobacter cloacae; assay: Antimicrobial activity against AmpC beta-lactamase-producing Enterobacter cloacae clinical isolate after 18 to 22 hrs by broth microdilution method in presence of beta-lactamase inhibitor BLI-489; method in brief: as §3
[13] = system: Haemophilus influenzae; assay: Antimicrobial activity against beta-lactamase-negative Haemophilus influenzae clinical isolate after 18 to 22 hrs by broth microdilution method in presence of beta-lactamase inhibitor BLI-489; method in brief: as §2
[14] = system: Enterococcus hirae; assay: Antimicrobial activity against Enterococcus hirae clinical isolate after 18 to 22 hrs by broth microdilution method in presence of beta-lactamase inhibitor Tazobactam; method in brief: as §5
[15] = system: Staphylococcus aureus; assay: Antimicrobial activity against methicillin-resistant Staphylococcus aureus clinical isolate after 18 to 22 hrs by broth microdilution method in presence of beta-lactamase inhibitor Tazobactam; method in brief: as §4
[16] = system: Providencia rettgeri; assay: Antimicrobial activity against Providencia rettgeri clinical isolate after 18 to 22 hrs by broth microdilution method in presence of beta-lactamase inhibitor Tazobactam; method in brief: as §5
[17] = system: Acinetobacter calcoaceticus; assay: Antimicrobial activity against Acinetobacter calcoaceticus clinical isolate after 18 to 22 hrs by broth microdilution method in presence of beta-lactamase inhibitor BLI-489; method in brief: as §3
[18] = system: Enterococcus faecium; assay: Antimicrobial activity against vancomycin-resistant Enterococcus faecium clinical isolate after 18 to 22 hrs by broth microdilution method in presence of beta-lactamase inhibitor Tazobactam; method in brief: as §4
[19] = system: Staphylococcus epidermidis; assay: Antimicrobial activity against methicillin-susceptible Staphylococcus epidermidis clinical isolate after 18 to 22 hrs by broth microdilution method in presence of beta-lactamase inhibitor BLI-489; method in brief: as §1
[20] = system: Enterobacter cloacae; assay: Antimicrobial activity against Enterobacter cloacae clinical isolate after 18 to 22 hrs by broth microdilution method in presence of beta-lactamase inhibitor Tazobactam
Method in brief: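 Piperacillin-tazobactam was tested on recent clinical isolates by CLSI broth microdilution in Mueller-Hinton II broth, with tazobactam at constant 4 μg/ml. Wells held 10^5 CFU/ml and were incubated 18 to 22 h at 35°C in ambient air. MIC was the lowest concentration with no growth visible to the unaided eye.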

[21] = system: Bacteroides thetaiotaomicron; assay: Antimicrobial activity against Bacteroides thetaiotaomicron clinical isolate after 18 to 22 hrs by broth microdilution method in presence of beta-lactamase inhibitor BLI-489

With `CCN1CCN(C(=O)N[C@@H](C(=O)N[C@@H]2C(=O)N3[C@@H]2SC(C)(C)[C@@H]3C(=O)O)c2ccccc2)C(=O)C1=O` [PIPERACILLIN] as the compound, how does the MIC50 [1] read?
The MIC50 was 0.5 µg/mL.

And the MIC90 [1]?
The MIC90 was 1 µg/mL.

What about the MIC50 [2] of the same compound?
The MIC50 was 64 µg/mL.

And the MIC90 [2]?
The MIC90 was 128 µg/mL.

What about the MIC [3] of the same compound?
Its MIC is ≤ 0.004 µg/mL.

And the MIC50 [3]?
The MIC50 was ≤ 0.004 µg/mL.

And the MIC90 [3]?
The MIC90 was ≤ 0.004 µg/mL.

And the MIC [4]?
The MIC was ≤ 0.015 µg/mL.

And the MIC50 [4]?
Its MIC50 is ≤ 0.015 µg/mL.

And the MIC90 [4]?
Its MIC90 is ≤ 0.015 µg/mL.

And the MIC50 [5]?
Its MIC50 is 16 µg/mL.

And the MIC90 [5]?
The MIC90 was 32 µg/mL.

And the MIC50 [6]?
Its MIC50 is 2 µg/mL.

What about the MIC90 [6] of the same compound?
The MIC90 was 64 µg/mL.

What about the MIC [7] of the same compound?
Its MIC is 2 µg/mL.

What about the MIC50 [7] of the same compound?
Its MIC50 is 2 µg/mL.

What about the MIC90 [7] of the same compound?
The MIC90 was 64 µg/mL.

What about the MIC50 [8] of the same compound?
Its MIC50 is 2 µg/mL.

What about the MIC90 [8] of the same compound?
The MIC90 was 64 µg/mL.

And the MIC [9]?
The MIC was > 128 µg/mL.

And the MIC50 [9]?
The MIC50 was > 128 µg/mL.

What about the MIC90 [9] of the same compound?
Its MIC90 is > 128 µg/mL.

And the MIC50 [10]?
The MIC50 was 4 µg/mL.

And the MIC90 [10]?
Its MIC90 is 16 µg/mL.

What about the MIC50 [11] of the same compound?
Its MIC50 is 0.5 µg/mL.

What about the MIC90 [11] of the same compound?
The MIC90 was 2 µg/mL.

And the MIC50 [12]?
Its MIC50 is 2 µg/mL.

What about the MIC90 [12] of the same compound?
Its MIC90 is 8 µg/mL.

What about the MIC [13] of the same compound?
The MIC was ≤ 0.004 µg/mL.

What about the MIC50 [13] of the same compound?
Its MIC50 is ≤ 0.004 µg/mL.

What about the MIC90 [13] of the same compound?
Its MIC90 is 0.015 µg/mL.

And the MIC50 [14]?
The MIC50 was 4 µg/mL.

And the MIC90 [14]?
The MIC90 was 16 µg/mL.

And the MIC50 [15]?
The MIC50 was 64 µg/mL.

And the MIC50 [16]?
The MIC50 was 2 µg/mL.

And the MIC90 [16]?
Its MIC90 is 16 µg/mL.

What about the MIC50 [17] of the same compound?
Its MIC50 is > 128 µg/mL.

What about the MIC90 [17] of the same compound?
Its MIC90 is > 128 µg/mL.

And the MIC [18]?
The MIC was > 128 µg/mL.

What about the MIC50 [18] of the same compound?
The MIC50 was > 128 µg/mL.

And the MIC [19]?
The MIC was ≤ 0.004 µg/mL.

What about the MIC50 [19] of the same compound?
Its MIC50 is ≤ 0.004 µg/mL.

And the MIC90 [19]?
The MIC90 was ≤ 0.004 µg/mL.

What about the MIC50 [20] of the same compound?
The MIC50 was 2 µg/mL.

And the MIC90 [20]?
Its MIC90 is > 128 µg/mL.

What about the MIC50 [21] of the same compound?
The MIC50 was 16 µg/mL.

What about the MIC90 [21] of the same compound?
Its MIC90 is 16 µg/mL.
